According to ChEMBL document CHEMBL5223179, “Phenyl Dihydrouracil: An Alternative Cereblon Binder for PROTAC Design” (ACS Med Chem Lett, 2023):
pIC50: −log10 of the molar value. Calls of active or inactive are those of the source. The calls are words filed in the database; no cut-off is given here.

Tests used:
[1] = molecular target: Protein cereblon/DNA damage-binding protein 1 (Homo sapiens, UniProt Q96SW2); experiment: Displacement of Cy5-O-Len from 6His-tagged CRBN/DDB1 (unknown origin) incubated for 1 hr under dark condition by fluorescence polarization assay; type: protein assay
Chain of Protein cereblon/DNA damage-binding protein 1 (Q96SW2 whole entry): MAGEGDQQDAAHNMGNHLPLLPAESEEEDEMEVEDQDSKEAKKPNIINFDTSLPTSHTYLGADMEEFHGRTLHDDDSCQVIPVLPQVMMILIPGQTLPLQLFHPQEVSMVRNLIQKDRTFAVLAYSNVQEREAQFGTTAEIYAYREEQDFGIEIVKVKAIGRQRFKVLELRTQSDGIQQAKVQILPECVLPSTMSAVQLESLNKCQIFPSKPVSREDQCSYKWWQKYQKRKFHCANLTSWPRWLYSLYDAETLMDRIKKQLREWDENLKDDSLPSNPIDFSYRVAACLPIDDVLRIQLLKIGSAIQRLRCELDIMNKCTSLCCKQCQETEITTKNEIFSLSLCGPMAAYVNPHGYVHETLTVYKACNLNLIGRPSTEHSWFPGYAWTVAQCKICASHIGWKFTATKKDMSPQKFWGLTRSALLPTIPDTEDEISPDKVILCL
Chain of Protein cereblon/DNA damage-binding protein 1 (Q16531 whole entry, further chain): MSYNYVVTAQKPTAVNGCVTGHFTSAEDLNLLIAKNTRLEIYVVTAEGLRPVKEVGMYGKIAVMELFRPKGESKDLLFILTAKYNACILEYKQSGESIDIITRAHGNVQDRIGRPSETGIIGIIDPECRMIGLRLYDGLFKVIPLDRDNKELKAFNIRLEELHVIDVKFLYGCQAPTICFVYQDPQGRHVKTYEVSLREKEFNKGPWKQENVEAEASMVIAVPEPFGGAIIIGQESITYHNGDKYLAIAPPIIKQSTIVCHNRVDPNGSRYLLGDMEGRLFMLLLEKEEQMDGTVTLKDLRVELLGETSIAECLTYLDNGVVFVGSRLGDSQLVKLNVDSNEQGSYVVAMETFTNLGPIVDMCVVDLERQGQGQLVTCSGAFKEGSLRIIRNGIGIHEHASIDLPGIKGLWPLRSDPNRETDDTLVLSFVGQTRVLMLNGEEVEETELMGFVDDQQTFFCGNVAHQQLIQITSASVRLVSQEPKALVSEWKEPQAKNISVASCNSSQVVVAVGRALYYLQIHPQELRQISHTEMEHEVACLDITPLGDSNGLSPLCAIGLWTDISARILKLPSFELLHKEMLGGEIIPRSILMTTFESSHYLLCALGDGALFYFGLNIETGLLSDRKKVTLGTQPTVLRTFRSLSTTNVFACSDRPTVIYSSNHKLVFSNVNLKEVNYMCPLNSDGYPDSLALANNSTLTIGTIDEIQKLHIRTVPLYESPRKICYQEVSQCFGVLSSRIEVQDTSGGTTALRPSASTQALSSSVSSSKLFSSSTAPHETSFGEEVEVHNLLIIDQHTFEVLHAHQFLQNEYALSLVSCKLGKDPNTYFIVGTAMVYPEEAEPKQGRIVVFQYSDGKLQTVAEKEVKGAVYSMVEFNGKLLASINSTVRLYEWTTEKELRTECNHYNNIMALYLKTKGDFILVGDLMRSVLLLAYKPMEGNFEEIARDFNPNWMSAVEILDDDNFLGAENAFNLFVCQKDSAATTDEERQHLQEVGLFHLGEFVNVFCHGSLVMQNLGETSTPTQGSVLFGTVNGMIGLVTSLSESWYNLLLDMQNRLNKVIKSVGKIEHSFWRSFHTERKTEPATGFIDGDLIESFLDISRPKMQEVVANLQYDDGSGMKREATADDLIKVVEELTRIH

[2] = Metabolic stability in mouse liver microsomes assessed as clearance measured upto 240 mins in presence of NADPH regenerating system by LC-MS/MS analysis; type: ADME, Microsome; settings: 4 h
KOPTK1 [3] = experiment: Cytotoxicity against human KOPT-K1 cells incubated for 24 hrs by Celltiter-Glo assay; type: functional; settings: read-out: LC50 (the source's name)
Procedure, shortened: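 KOPT-K1 human T-ALL cells exposed to compound for 24 h. Viability read by CellTiter-Glo luminescence. LC50 derived from concentration-response curves.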

[4] = Permeability in human Caco-2 cells after 2 hrs by UPLC/MS analysis; type: ADME, cell-based; settings: caco-2, 2 h
KOPTK1 [5] = experiment: Cytotoxicity against human KOPT-K1 cells incubated for 72 hrs by Celltiter-Glo assay; type: functional; settings: for CC50: read-out: LC50 (the source's name)
Procedure, shortened: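 Human T-ALL KOPT-K1 cells treated with compounds for 72 h. Viability measured by CellTiter-Glo. LC50 fitted from dose-response data, reported as the mean of three independent experiments ± SD.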

[6] = molecular target: T1, Tyrosine-protein kinase Lck (Homo sapiens, UniProt P06239); experiment: Induction of HiBiT-tagged LCK degradation in human KOPT-K1 cells after 4 hrs by microplate reader analysis; type: cell-based
Target sequence in this assay (P06239 whole entry): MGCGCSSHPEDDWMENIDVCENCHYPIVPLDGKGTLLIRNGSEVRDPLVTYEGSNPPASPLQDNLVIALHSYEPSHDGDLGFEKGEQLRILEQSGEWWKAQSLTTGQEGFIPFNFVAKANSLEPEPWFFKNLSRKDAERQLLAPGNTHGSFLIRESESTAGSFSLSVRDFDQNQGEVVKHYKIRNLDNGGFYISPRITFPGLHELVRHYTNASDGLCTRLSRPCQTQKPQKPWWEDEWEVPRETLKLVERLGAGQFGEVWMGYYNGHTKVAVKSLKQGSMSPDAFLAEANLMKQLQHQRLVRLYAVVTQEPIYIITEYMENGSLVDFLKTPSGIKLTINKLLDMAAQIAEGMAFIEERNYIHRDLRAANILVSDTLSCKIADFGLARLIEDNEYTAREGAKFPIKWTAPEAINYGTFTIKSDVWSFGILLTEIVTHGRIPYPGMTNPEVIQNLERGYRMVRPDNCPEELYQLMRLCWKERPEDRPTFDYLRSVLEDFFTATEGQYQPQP

[7] = molecular target: Eukaryotic peptide chain release factor GTP-binding subunit ERF3A (Homo sapiens) (UniProt P15170); experiment: Induction of HiBiT-tagged GSPT1 degradation in HEK293T cells upto 10 uM incubated for 4 hrs; type: cell-based
Chain of Eukaryotic peptide chain release factor GTP-binding subunit ERF3A (Homo sapiens) (P15170 whole entry, canonical isoform): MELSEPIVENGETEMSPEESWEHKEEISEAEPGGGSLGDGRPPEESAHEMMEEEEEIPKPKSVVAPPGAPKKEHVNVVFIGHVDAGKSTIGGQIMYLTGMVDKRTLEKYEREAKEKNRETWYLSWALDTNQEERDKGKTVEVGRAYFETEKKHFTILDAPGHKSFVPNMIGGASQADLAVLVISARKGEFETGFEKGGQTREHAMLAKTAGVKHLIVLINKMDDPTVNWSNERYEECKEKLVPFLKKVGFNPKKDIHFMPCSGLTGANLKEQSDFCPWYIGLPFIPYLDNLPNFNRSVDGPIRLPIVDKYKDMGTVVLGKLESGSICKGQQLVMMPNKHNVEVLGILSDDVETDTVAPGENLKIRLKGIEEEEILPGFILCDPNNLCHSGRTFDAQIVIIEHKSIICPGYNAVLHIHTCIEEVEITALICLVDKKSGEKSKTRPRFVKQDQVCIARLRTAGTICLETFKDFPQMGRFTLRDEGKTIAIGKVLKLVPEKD
Procedure, shortened: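 HiBiT-tagged GSPT1 in HEK293T cells was measured after compound exposure at concentrations up to 10 μM.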

[8] = Chemical stability of compound in human KOPT-K1 cell culture media assessed as half life incubated upto 48 hrs; type: physicochemical
Procedure, shortened: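 Compound stability followed in KOPT-K1 cell culture medium over time; half-life derived from the remaining compound.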

[9] = Metabolic stability in mouse liver microsomes assessed as half life measured upto 240 mins in presence of NADPH regenerating system by LC-MS/MS analysis; type: ADME, Microsome
[10] = molecular target: T1, Tyrosine-protein kinase Lck; experiment: Induction of LCK degradation in human KOPT-K1 cells assessed as maximum degradation after 4 hrs by immunoblotting analysis relative to control; type: cell-based
Procedure, shortened: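 KOPT-K1 cells were treated with increasing concentrations of compound for 4 h. Endogenous LCK was assessed by immunoblot. Degradation was calculated from quantified band intensities, and DC50 from the average of three independent experiments.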
Target sequence in this assay (P06239 2-509 limits assumed): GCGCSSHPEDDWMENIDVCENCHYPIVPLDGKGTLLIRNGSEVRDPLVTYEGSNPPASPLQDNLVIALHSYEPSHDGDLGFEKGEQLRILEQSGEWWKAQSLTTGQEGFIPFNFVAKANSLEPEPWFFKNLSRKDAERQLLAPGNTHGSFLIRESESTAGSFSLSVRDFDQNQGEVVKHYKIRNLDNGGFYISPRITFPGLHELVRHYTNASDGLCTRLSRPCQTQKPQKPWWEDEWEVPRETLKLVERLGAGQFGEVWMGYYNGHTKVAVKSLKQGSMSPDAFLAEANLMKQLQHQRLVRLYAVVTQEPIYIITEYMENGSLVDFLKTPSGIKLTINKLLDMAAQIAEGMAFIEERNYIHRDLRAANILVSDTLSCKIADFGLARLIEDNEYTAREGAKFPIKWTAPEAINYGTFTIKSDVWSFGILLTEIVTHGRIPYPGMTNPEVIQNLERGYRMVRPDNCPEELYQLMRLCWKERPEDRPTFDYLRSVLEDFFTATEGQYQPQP

[11] = molecular target: DNA-binding protein Ikaros (Homo sapiens) (UniProt Q13422); experiment: Induction of IKZF1 degradation in human KOPT-K1 cells upto 100 nM incubated for 4 hrs by immunoblotting analysis; type: cell-based
Chain of DNA-binding protein Ikaros (Homo sapiens) (Q13422 whole entry): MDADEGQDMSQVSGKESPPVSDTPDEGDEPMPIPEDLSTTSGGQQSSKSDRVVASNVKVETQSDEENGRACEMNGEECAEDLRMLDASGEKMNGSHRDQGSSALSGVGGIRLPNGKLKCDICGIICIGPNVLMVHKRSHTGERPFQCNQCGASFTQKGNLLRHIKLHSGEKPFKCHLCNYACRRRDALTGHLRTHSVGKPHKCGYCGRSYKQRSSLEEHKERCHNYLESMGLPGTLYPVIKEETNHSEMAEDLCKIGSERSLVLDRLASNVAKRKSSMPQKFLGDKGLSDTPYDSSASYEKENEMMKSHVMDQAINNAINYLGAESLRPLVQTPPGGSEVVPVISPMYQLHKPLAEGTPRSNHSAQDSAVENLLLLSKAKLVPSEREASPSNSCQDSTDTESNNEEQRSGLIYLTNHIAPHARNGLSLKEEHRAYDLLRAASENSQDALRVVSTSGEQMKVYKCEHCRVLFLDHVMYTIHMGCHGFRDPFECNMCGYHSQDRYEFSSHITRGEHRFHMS
Procedure, shortened: (§1)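 KOPT-K1 cells were treated with compound at concentrations up to 100 nM. Endogenous GSPT1, IKZF1 and CK1α abundance was assessed by immunoblotting.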

[12] = molecular target: T1, Tyrosine-protein kinase Lck; experiment: Induction of LCK degradation in human KOPT-K1 cells after 4 hrs by immunoblotting analysis; type: cell-based
Target sequence in this assay (P06239 whole entry): as the sequence (P06239 whole entry) above

[13] = molecular target: Eukaryotic peptide chain release factor GTP-binding subunit ERF3A (Homo sapiens) (UniProt P15170); experiment: Induction of GSPT1 degradation in human KOPT-K1 cells upto 100 nM incubated for 4 hrs by immunoblotting analysis; type: cell-based; procedure, shortened: as §1
[14] = molecular target: Casein kinase I isoform alpha (Homo sapiens) (UniProt P48729); experiment: Induction of CK1alpha degradation in human KOPT-K1 cells upto 100 nM incubated for 4 hrs by immunoblotting analysis; type: cell-based; procedure, shortened: as §1
Chain of Casein kinase I isoform alpha (Homo sapiens) (P48729 2-337 limits assumed): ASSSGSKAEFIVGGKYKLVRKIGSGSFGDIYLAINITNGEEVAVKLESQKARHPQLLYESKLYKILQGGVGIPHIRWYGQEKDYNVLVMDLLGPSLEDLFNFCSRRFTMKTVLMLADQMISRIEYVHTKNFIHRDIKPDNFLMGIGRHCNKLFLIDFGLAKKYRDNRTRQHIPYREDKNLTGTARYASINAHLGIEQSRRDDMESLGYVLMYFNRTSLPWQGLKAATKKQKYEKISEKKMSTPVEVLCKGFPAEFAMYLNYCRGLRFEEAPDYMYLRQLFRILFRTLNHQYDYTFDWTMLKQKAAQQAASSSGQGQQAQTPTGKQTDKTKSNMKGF

Structure (SMILES): Cc1nc(Nc2ncc(C(=O)Nc3c(C)cccc3Cl)s2)cc(N2CCN(CCCNC(=O)COc3cccc4c3C(=O)N(C3CCC(=O)NC3=O)C4=O)CC2)n1 (stereo not drawn)
- pIC50 [1]: 5.99
- Stability [2]: Unstable
- CC50 (KOPTK1 [3]): 8 nM
- permeability [4]: Impermeable
- CC50 (KOPTK1 [5]): 10 nM
- DC50 [6]: 13 nM
- Activity [7]: inactive
- T1/2 [8]: 13 h

Structure (SMILES): O=C(O)COc1ccc(N2CCC(=O)NC2=O)cc1
- Activity (KOPTK1 [5]): inactive

Structure (SMILES): Cc1nc(Nc2ncc(C(=O)Nc3c(C)cccc3Cl)s2)cc(N2CCN(CCO)CC2)n1.O [DASATINIB]
- half-life [9]: 0.82 h

Structure (SMILES): Cc1nc(Nc2ncc(C(=O)Nc3c(C)cccc3Cl)s2)cc(N2CCN(CCCC(=O)N3CCN(c4ccc(C5CCC(=O)NC5=O)cc4)CC3)CC2)n1 (stereo not drawn)
- Stability [2]: Unstable
- CC50 (KOPTK1 [3]): 0.005 nM
- permeability [4]: Impermeable
- DC50 [6]: 8 nM

Structure (SMILES): Cc1nc(Nc2ncc(C(=O)Nc3c(C)cccc3Cl)s2)cc(N2CCN(CCCNC(=O)COc3ccc(N4CCC(=O)NC4=O)cc3)CC2)n1
- Stability [2]: Unstable
- Emax [10]: 66%
- Activity [11]: inactive
- CC50 (KOPTK1 [3]): 28 nM
- permeability [4]: Impermeable
- CC50 (KOPTK1 [5]): 0.005 nM
- DC50 [12]: 8 nM
- Activity [13]: inactive
- DC50 [6]: 15 nM
- T1/2 [8]: > 48 h
- Activity [14]: inactive

Structure (SMILES): O=C1CCN(c2ccc(N3CCNCC3)cc2)C(=O)N1
- Activity (KOPTK1 [5]): inactive

Structure (SMILES): Cc1nc(Nc2ncc(C(=O)Nc3c(C)cccc3Cl)s2)cc(N2CCN(CCCC(=O)N3CCN(c4ccc(N5CCC(=O)NC5=O)cc4)CC3)CC2)n1
- Stability [2]: Unstable
- Emax [10]: 98.4%
- Activity [11]: inactive
- CC50 (KOPTK1 [3]): 37 nM
- permeability [4]: Impermeable
- Activity [13]: inactive
- Activity [14]: inactive

Structure (SMILES): Cc1nc(Nc2ncc(C(=O)Nc3c(C)cccc3Cl)s2)cc(N2CCN(CCCNC(=O)COc3ccc(C4CCC(=O)NC4=O)cc3)CC2)n1 (stereo not drawn)
- Stability [2]: Unstable
- CC50 (KOPTK1 [3]): 0.24 nM
- permeability [4]: Impermeable
- DC50 [6]: 6 nM
- T1/2 [8]: > 48 h
